# Assay results from ChEMBL document CHEMBL4513216, “Probing the Open Global Health Chemical Diversity Library for Multistage-Active Starting Points for Next-Generation Antimalarials” (ACS Infect Dis, 2020).
# Assay: Toxicity liver stage against HepG2, at 10uM
# Assay type: cell-based
# Set-up: test concentration 10 uM, cell line HepG2-A16-CD81EGFP
# Settings: human, HepG2-A16-CD81EGFP cells; read-out: INHIBITION
# Procedure, shortened: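 Uninfected HepG2-A16-CD81EGFP cells, 3 × 10^3 per well, 1536-well, plated on prespotted compound at 10 μM final, parasite-free screening media added to match infected plates; puromycin 10 μM positive, DMSO 0.5% negative; run in parallel with 48 h PbLuc assay at 37 °C, 5% CO2; viability by CellTiter-Glo luminescence, normalized to controls.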
row,Compound,cytotoxicity at 10 µM [%]
1,Cc1cc2ncn(C(=O)N3CCCCC3)c2cc1C,10.3
2,O=C1CO[C@H](c2ccc(NS(=O)(=O)c3ccccc3)cc2)[C@@H](CO)N1,2.17
3,c1cnc2c(c1)nc1n2[C@@H](CNC2CCOCC2)COC1,-4.8
4,c1cn2c(n1)CO[C@@H](CNCc1ccc3c(c1)OCO3)C2,2
5,CC(=O)N1C[C@@H](F)[C@@H](OCc2nc3ccccc3o2)C1,-1.34
6,NC(=O)CC1c2cccnc2C(=O)N1Cc1ccccc1 (configuration not stated),-5.8
7,O=C(O)Cn1ccc(=O)c2ccccc21,-9.24
8,Cc1nn(C)cc1C1CC(=O)Nc2c1cnn2C(C)(C)C (configuration not stated),-5.45
9,O=C(NCCc1ccccn1)c1n[nH]c2c1CCC2,-3.81
10,O=C(c1ccno1)N1CC(c2nc(-c3ccco3)no2)C1,-11.3
11,CC(C)CNC(=O)N1C[C@@H]2CCCN[C@@H]2C1,5
12,CC(=O)N1CCC2(C1)CN(S(=O)(=O)c1ccccc1)C2,3.82
13,Cc1ncnc2c1CCN(C(=O)c1ccoc1)CC2,6.73
14,O=c1ccc(-c2cccs2)nn1CN1CCOC(c2ccccc2)C1 (configuration not stated),7.57
15,COC(=O)COc1nc(CC(C)C)c2c(c1C#N)CCCC2,21.5
16,Cc1sc(NC(=O)CN(C)S(C)(=O)=O)c(C#N)c1C,4.7
17,COCCN1CCC2(CCCN(C(=O)c3cnoc3C)C2)C1=O (configuration not stated),-23.8
18,CS(=O)(=O)N1CCN(C(=O)c2cc(-c3ccco3)cs2)CC1,4.73
19,CN(C)C(=O)CNC(=O)CCn1ncc2c(Cl)cccc21,-4.84
20,CS(=O)(=O)c1cnc(N2CCCC2)nc1C1CCN(C(=O)C2CC2)CC1,1.45
21,O=C(c1cscn1)N1CCc2[nH]nc(Nc3ccccc3)c2C1,7.82
22,CC(C)(NC(=O)Cc1ccccc1F)C(=O)O,3.13
23,CC(C)c1nc(O)c2nnn(C[C@@H]3CCCN(Cc4ccsc4)C3)c2n1,-4.6

row,Compound,cytotoxicity at 10 µM [%]
1,COCCn1cnnc1C1CCCN(C(C)C)C1 (configuration not stated),-27.6
2,Cc1noc(C)c1-c1nc(N(C)C)ncc1-c1cnccn1,-22.8
3,Cc1cc(C)c(CNC(=O)NC2CCN(C(=O)C(C)C)CC2)c(C)c1,9.46
4,Cc1nn(C)c(C)c1NC(=O)CNC(c1ccccc1)C1CCC1 (configuration not stated),1.44
5,Cc1cccc(NC(=O)N2CCC(CO)(Nc3ccccc3)CC2)c1,0.045
6,CC(C)(CO)N1CCN(S(=O)(=O)CCCF)CC1,-4.3
7,CCOc1ccc(NCc2cnc(N3CCN(C)CC3)nc2)cn1,-0.512
8,CNC(=O)CN1CCC(CN(C)Cc2ccc(C)cc2C)CC1,4
9,CSCC(=O)N1CCOC(c2nc(C(C)C)n[nH]2)C1 (configuration not stated),-4.99
10,COc1cc2nc(C)sc2cc1NC(=O)C(C)NC(N)=O (configuration not stated),-9.93
11,Cc1ccccc1C(NC(=O)NCC1(O)CCC1)C1CC1 (configuration not stated),-3.03
12,COc1cccc(-c2cnc(CNC(C)(C)c3nc(C)cs3)o2)c1,11.4
13,CCOCC(=O)NC(C)Cc1ccccc1Br (configuration not stated),-11
14,CC(=O)NC1(C(=O)N2CCCN(c3cccnn3)CC2)CCCCC1,8.15
15,CC(C)(C)OC(=O)NCCNC(=O)c1ccc2cc[nH]c2c1,-0.224
16,O=C(NCc1nncn1C1CC1)Nc1ccc(OC2CCC2)c(F)c1,-3.2
17,CCNC(=O)NCc1cccc(N2CC=CC2)c1,5.03
18,Cc1cnn(CC2CCCN2c2ccc(C#N)cn2)c1 (configuration not stated),14
19,Cc1nc(CN2CCN(C(=O)C(C(C)C)n3cncn3)CC2)cs1 (configuration not stated),-1.29
20,COc1ccc(OCCN(C)C(=O)c2ccc(OC)cc2O)cc1,-143
21,Cn1nnc2cc(C(=O)NS(=O)(=O)Cc3ccc(F)cc3)ccc21,-3.7
22,O=S(=O)(Nc1cn[nH]c1)c1ccc(Br)c(F)c1,0.462
23,OCC(O)CSCc1ccc(F)cc1Cl (configuration not stated),-138

row,Compound,cytotoxicity at 10 µM [%]
1,c1cc(N2CCSCC2)ccc1CNc1cncc2nnnn12,5.51
2,CCN(Cc1ccccc1)S(=O)(=O)C1CCS(=O)(=O)CC1,5.44
3,CC(C)C1CN(C(=O)Nc2cnn(CC(F)F)c2)CCO1 (configuration not stated),8.52
4,CCn1cnnc1CCNC(=O)C(C)(C)c1cccc(Cl)c1,7.76
5,Cc1csc(CNC(=O)NCC(O)c2cccc(Cl)c2)n1 (configuration not stated),-14.6
6,COCc1noc(C2(c3ccc(OC)cc3)CCOCC2)n1,-22.3
7,CC(=O)NCCc1ccc(S(=O)(=O)N(CC(C)C)C(C)C)s1,18.8
8,CC(C)(C)C(=O)NCCC(=O)NS(=O)(=O)c1ccc2c(c1)OCCO2,-3.81
9,Cc1ccccc1CS(=O)(=O)CC(=O)NCc1ccccc1F,-6
10,O=C(CC1CN(Cc2ccccc2)CCO1)NC1CCCC1 (configuration not stated),-0.394
11,O=C1CCCCN1CCc1nc(C2(c3ccc(F)cc3)CCOC2)no1 (configuration not stated),3.82
12,COc1cccc(-c2cc(C(=O)NCCCC(F)(F)F)[nH]n2)c1,-13.9
13,CCN(Cc1cn(CC2CCNCC2)nn1)CC1CCCO1 (configuration not stated),-1.77
14,Cc1nc(C2CCCNC2)cc(N(C)CCc2ccccc2)n1 (configuration not stated),-1.36
15,CC(C)N(CCO)C(=O)c1cc(COc2ccc3c(c2)CCCC3)on1,-135
16,Cc1nn(C)c2nc(NCCCN3CCCC(C(N)=O)C3)sc12 (configuration not stated),-9.8
17,CC[C@@]1(O)CCN(C(=O)c2cccc3cc(C)oc23)C[C@H]1O,4.62
18,CC(C)CN(Cc1ccc(C(F)(F)F)nc1)Cc1cnn(C)c1,1.42
19,O=C(CCCN1CCCCC1)N1CCN(C(=O)c2nc[nH]n2)CC1,7.81
20,Cc1cc(C)c2[nH]c(C(=O)NCCN3CCNC3=O)c(C)c2c1,2.49
21,CCN1CCC(CC(=O)NCCc2nc(O)cc(O)n2)CC1,-4.76
22,CCCc1cnc(C)nc1N1CCC(Cn2cc(CN(C)C)nn2)CC1,-4.4
23,O=C(c1ccccc1-c1nnn[nH]1)N1CCOC(C(F)(F)F)C1 (configuration not stated),-1.67

row,Compound,cytotoxicity at 10 µM [%]
1,O=C(O)CCc1cc2n(n1)CCN(Cc1ccc3[nH]ccc3c1)C2,-2.32
2,COc1nc2c(cc1C(=O)NCCc1nc3ccccc3s1)CCC2,5.79
3,Cc1cc(C)n2nc(C(=O)N[C@H]3C[C@H]4CN(C)CCN4C3)cc2n1,-0.671
4,C[C@H](N)C(=O)N1CCC(c2[nH]ncc2-c2ccccc2)CC1,2.4
5,Cc1cccc(C(=O)N2CCN(S(C)(=O)=O)[C@@H]3CS(=O)(=O)C[C@@H]32)n1,4.01
6,COc1cccn(Cc2nnc(-c3cccnc3)o2)c1=O,7.99
7,CCN(Cc1cnn(C)c1)C[C@H]1CC[C@@H](Cc2cccc(C#N)c2)O1,0.194
8,O=C(NCCc1ccncc1)c1cccc(S(=O)(=O)N[C@@H]2CCNC2)c1,4.93
9,COc1ccccc1NC(=O)c1cc2c([nH]c1=O)CCCC2=O,-4.14
10,Cc1cc(CNC(=O)NCc2cccs2)no1,-1.87
11,CN(Cc1ccco1)C(=O)C1CSCN1C(=O)C1CCC1 (configuration not stated),-13.2
12,COCCCNC(=O)CN(C)C(=O)c1cc(Cl)ccc1O,-1.84
13,CC(C)c1nc(CN2CCOC(Cn3cncn3)C2)no1 (configuration not stated),1.01
14,CC(=O)N(Cc1noc(C2CC2)n1)C1CCN(Cc2cc(C)on2)C1 (configuration not stated),-6.08
15,COc1cc(CNC(=O)N(Cc2ccc(F)cc2F)C2CC2)ccn1,-9.17
16,CCCN(C)CCC(=O)N1CCCC1Cn1cccn1 (configuration not stated),-16.9
17,CC(NC(=O)N1CCN(c2nccs2)CC1)c1nncn1C (configuration not stated),-13.1
18,Cc1cnn(CCNCc2ccccc2OCc2ccncc2)c1,-16.1
19,Cc1cnn(CCNCc2ccccc2OCc2ccccn2)c1,3.03
20,Cc1ccc(F)c(C(=O)N2CCC(Nc3ccc(C)nn3)CC2)c1,-3.78
21,Cc1cnn(C2CCCN(C(=O)c3ccnc(-n4cncn4)c3)C2)c1 (configuration not stated),-0.565
22,CCN(CCNC(=O)c1cccc(C)c1C)C1CC1,3.43
23,Cc1noc(C(C)C)c1C(=O)NCCCN1CCCCCC1=O,1.91

row,Compound,cytotoxicity at 10 µM [%]
1,CCCc1noc(CN2CCC(N(C)Cc3nnc(C4CC4)o3)C2)n1 (configuration not stated),-0.775
2,O=C(NCCc1ccn(-c2ccccc2)n1)N1CCCC(O)C1 (configuration not stated),-41.8
3,CN1CCN(C(=O)c2cccc(OCc3cscn3)c2)CC1,-6.18
4,CCOc1ccccc1OC1CCN(C(=O)c2ccc(=O)[nH]n2)CC1,-8.7
5,Cc1cc(C(=O)N2CCc3nnc(N)cc3C2)c(C)n1C1CC1,-3.71
6,COc1c(CNCc2ccc(CN(C)C)cc2)c(C)nn1C,3.87
7,CC(CN1CCOCC1)n1cncc1-c1ccc2c(c1)CCCN2C (configuration not stated),12.3
8,CC(C)CN1CCC2(CCCNC2)C1=O (configuration not stated),-0.184
9,CCOc1ccc(CN[C@@H]2COC[C@H]2c2ccc(F)cc2)cc1,17.1
10,O=S(=O)(NC[C@]12COC[C@H]1CN(c1ncc(F)cn1)C2)C1CC1,-128
11,Cc1ccoc1C(=O)N1CCc2ccc(=O)n(CCN(C)C)c2CC1,1.41
12,Cc1ccc(C(=O)N2CCC3(CC2)NC(=O)CC3c2ccccc2)cn1 (configuration not stated),-2.47
13,Cn1cc(C2CC(=O)NC23CCN(Cc2ccncc2)CC3)cn1 (configuration not stated),13.2
14,CNCC(=O)N1CCCC1c1n[nH]cc1-c1ccccc1F (configuration not stated),-0.136
15,O=C(c1nc2c(o1)CN(CC1CCC1)C2)N1CCCC1,-131
16,CNC(=O)[C@H]1C[C@@H]2CN(S(=O)(=O)Cc3ccccc3)C[C@@H]2N1C,-5.06
17,COc1c(CNC2CCc3c(F)cccc32)c(C)nn1C (configuration not stated),0.665
18,CS(=O)(=O)NC[C@H]1OC[C@@H]2CCN(Cc3ccc(F)cc3)C[C@@H]21,-2.26
19,O=C(C1CC1)N1CC2(CCN(CC3CC3)CC2)c2cc(F)ccc21,0.64
20,Cc1cccc(CN2CC3(CCN(Cc4ccco4)CC3)OCC2=O)n1,8.1
